From ChEMBL document CHEMBL1123792, “Nonsteroidal cardiotonics. 1. 2-Pyridyl-6,7-dihydro-3H,5H-pyrrolo[2,3-f]benzimidazol-6-ones, a novel class of cardiotonic agents” (1987) come the findings set out here.

Test [1] concerns Rattus norvegicus. The experiment in a line: Effective dose required to produce an increase in dP/dt50, blood pressure by 1500 mmHg/s was determined in rat by intravenous administration. It counts as functional. A digest of the protocol:
(§1)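 Anesthetized rats, dP/dt50, BP and HR (HR from LVP by pulse counter) recorded continuously. Increasing single bolus doses into jugular vein, 0.5 mL/kg, 10 min apart. Values read 10 min post-injection as steady state, not 1–3 min peak. ED1.5 = dose raising dP/dt50 by 1500 mmHg/s; max = peak rise from control; usually mean of four.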

For test [2], the system named is Canis familiaris. Description: Maximum increase in dP/dt recorded in mmHg/s at the dose 3.0 mg/kg administered intravenously in dog. It counts as functional, Canis lupus familiaris. The settings on record: route intravenous. Set-up: unit not given here. A digest of the protocol:
(§2)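 Conscious mongrel dogs (both sexes, 25–30 kg), chronically instrumented via left thoracotomy, used ≥10 days after surgery. Femoral artery BP, Millar tip LV pressure, femoral vein injection. dP/dt taken at LVP 60 mmHg. Increasing iv doses 10 min apart, readings every 10 min. ED1.5 = dose raising dP/dt by 1500 mmHg/s; max = peak rise from control; usually mean of four.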

Test [3] concerns Felis catus. The experiment in a line: Effective dose required to produce an increase in dP/dt50, blood pressure by 1500 mmHg/s was determined in cat by intravenous administration. It counts as functional. A digest of the protocol:
(§3)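 Cats of either sex on pentobarbitone (45 mg/kg ip, then 0.1 mg/kg × min infusion), ventilated, open chest. Dextran 10 mL/kg iv, then desacetylmepitranolol 0.3 mg/kg iv for β-blockade failure. LVP/HR via Millar tip in left ventricle; BP, dP/dt50. Rising iv bolus doses 10 min apart, read at 10 min. ED1.5 = dose raising dP/dt50 by 1500 mmHg/s; usually mean of four.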

The subject of test [4] is Rattus norvegicus. Description: Maximum increase in dP/dt recorded in mmHg/s at the dose 3.0 mg/kg administered intravenously in rat. The format is functional. The settings on record: route intravenous. The gist of the method:
as §1

In test [5] the test system is Felis catus. The experiment in a line: Maximum increase in dP/dt recorded in mmHg/s at the dose 1.0 mg/kg administered intravenously in cat. The settings on record: route intravenous. The format is functional. A digest of the protocol: as §3
The test system of test [6] is Canis familiaris. The experiment in a line: Effective dose required to produce an increase in dP/dt50, blood pressure by 1500 mmHg/s was determined in dog by intravenous administration. It counts as functional, Canis lupus familiaris. The gist of the method: as §2
The subject of test [7] is Rattus norvegicus. Description: Maximum increase in dP/dt recorded in mmHg/s at the dose 1.0 mg/kg administered intravenously in rat. The format is functional. The note with it: route intravenous. The gist of the method: as §1
Test [8] deals with Canis familiaris. The experiment in a line: Maximum increase in dP/dt recorded in mmHg/s at the dose in parentheses administered intravenously in dog. It counts as functional, Canis lupus familiaris. A digest of the protocol: as §2
Test [9] deals with Felis catus. The experiment in a line: Maximum increase in dP/dt recorded in mmHg/s at the dose 0.3 mg/kg administered intravenously in cat. It counts as functional. The note with it: route intravenous. A digest of the protocol: as §3
For test [10], the system named is Felis catus. Description: Maximum increase in dP/dt recorded in mmHg/s at the dose 10.0 mg/kg administered intravenously in cat. The format is functional. The note with it: route intravenous. A digest of the protocol:
as §3

Test [11] concerns Rattus norvegicus. Description: Maximum increase in dP/dt recorded in mmHg/s at the dose 10.0 mg/kg administered intravenously in rat. The note with it: route intravenous. It counts as functional. A digest of the protocol:
as §1

For test [12], the system named is Felis catus. Description: Maximum increase in dP/dt recorded in mmHg/s at the dose 0.1 mg/kg administered intravenously in cat. The format is functional. The settings on record: route intravenous. The gist of the method:
as §3

The test system of test [13] is Felis catus. The experiment in a line: Maximum increase in dP/dt recorded in mmHg/s at the dose 3.0 mg/kg administered intravenously in cat. It counts as functional. The note with it: route intravenous. A digest of the protocol:
as §3

The test system of test [14] is Canis familiaris. Description: Maximum increase in dP/dt recorded in mmHg/s at the dose 1.0 mg/kg administered intravenously in dog. The note with it: route intravenous. The format is functional, Canis lupus familiaris. The gist of the method: as §2
The subject of test [15] is Rattus norvegicus. The experiment in a line: Maximum increase in dP/dt recorded in mmHg/s at the dose 0.1 mg/kg administered intravenously in rat. It counts as functional. The note with it: route intravenous. A digest of the protocol:
as §1

In the case of `O=C1Nc2cc3[nH]c(-c4ccncc4)nc3cc2C12CCCC2`, the ED1.5 was 0.2 mg/kg with Rattus norvegicus [1], 0.08 mg/kg in the test with Felis catus [3] and 0.77 mg/kg with Canis familiaris [6]. The Max was 2.2 with Canis familiaris [2], 3300 mmHg/s with Rattus norvegicus [4] and 2800 mmHg/s in the test on Felis catus [5].

`CC1(C(=O)NN)C(=O)Nc2cc3[nH]c(-c4ccncc4)nc3cc21` (configuration not stated) yielded an ED1.5 in the test on Rattus norvegicus [1] of more than 10 mg/kg.

As to `CC1(C)C(=O)Nc2cc3[nH]c(CCc4ccncc4)nc3cc21`, the ED1.5 in the test on Rattus norvegicus [1] is more than 10 mg/kg.

As for `COc1nc(C)ccc1-c1nc2cc3c(cc2[nH]1)C(C)(C)C(=O)N3`, the ED1.5 with Rattus norvegicus [1] is more than 10 mg/kg.

For the compound `CC1(C)C(=O)Nc2cc3[nH]c(-c4cc[n+]([O-])cc4)nc3cc21`, the ED1.5 with Rattus norvegicus [1] was 0.03 mg/kg; in the test on Canis familiaris [6], 0.44 mg/kg. Further, the Max in the test with Rattus norvegicus [7] is 4900 mmHg/s; in the test with Canis familiaris [8], 1800 mmHg/s.

In turn, `O=C1Nc2cc3[nH]c(-c4ccncc4)nc3cc2C1C1CCCC1` (configuration not stated) registered an ED1.5 in the test with Rattus norvegicus [1] of more than 10 mg/kg.

As for `CC1(C)C(=O)Nc2cc3[nH]c(-c4ccnc(Cl)c4)nc3cc21`, the ED1.5 with Rattus norvegicus [1] and in the test on Felis catus [3] was 0.07 mg/kg each time. The Max in the test with Rattus norvegicus [7] came out at 3900 mmHg/s.

For the compound `CC1(C)C(=O)Nc2cc3[nH]c(-c4cccnc4)nc3cc21`, the values for the ED1.5 in the test with Rattus norvegicus [1], in the test on Felis catus [3] and with Canis familiaris [6] were 1 mg/kg, 0.02 mg/kg and 0.51 mg/kg, respectively. Further, the Max in the test on Canis familiaris [2] turned out to be 2.5; in the test on Felis catus [9] it was 3500 mmHg/s; in the test with Rattus norvegicus [4] it was 3500 mmHg/s.

With `CC1(C)C(=O)Nc2cc3[nH]c(Cc4ccncc4)nc3cc21`, the ED1.5 in the test with Rattus norvegicus [1] is 1.14 mg/kg; in the test on Felis catus [3] it was 0.6 mg/kg. For the same compound, the Max in the test with Felis catus [10] was found to be 3800 mmHg/s; in the test on Rattus norvegicus [11] it was 4100 mmHg/s.

On to `CC(C)CC1C(=O)Nc2cc3[nH]c(-c4ccncc4)nc3cc21` (configuration not stated), for which the ED1.5 in the test with Rattus norvegicus [1] was more than 3 mg/kg.

With `CC1(C)C(=O)Nc2cc3[nH]c(/C=C/c4cccnc4)nc3cc21`, the ED1.5 with Rattus norvegicus [1] was 1.21 mg/kg. In the test with Rattus norvegicus [11], this compound yielded a Max of 4300 mmHg/s.

With `CC1C(=O)Nc2cc3[nH]c(-c4ccncc4)nc3cc21` (configuration not stated), the ED1.5 with Rattus norvegicus [1] is 0.02 mg/kg; in the test on Felis catus [3], 0.01 mg/kg; with Canis familiaris [6], 0.58 mg/kg. Besides, the Max in the test with Rattus norvegicus [7] is 4400 mmHg/s; in the test with Canis familiaris [2], 1.7; with Felis catus [12], 2500 mmHg/s.

Take `CCOC(=O)C1(C)C(=O)Nc2cc3[nH]c(-c4ccncc4)nc3cc21` (configuration not stated): the ED1.5 in the test with Rattus norvegicus [1] is 0.09 mg/kg; with Felis catus [3], 0.25 mg/kg; with Canis familiaris [6] it was 0.64 mg/kg. Besides, the Max with Canis familiaris [2] was more than 3.6; in the test with Rattus norvegicus [4], 4200 mmHg/s; in the test with Felis catus [13], 3700 mmHg/s.

`CC(C)C1C(=O)Nc2cc3[nH]c(-c4ccncc4)nc3cc21` (configuration not stated) showed an ED1.5 in the test with Rattus norvegicus [1] of more than 3 mg/kg. Further, the Max in the test on Rattus norvegicus [11] stood at 2200 mmHg/s.

With `Cc1[nH]c(=O)c(C#N)cc1-c1ccncc1` [MILRINONE], the ED1.5 with Rattus norvegicus [1] came out at 0.14 mg/kg; in the test with Felis catus [3], 0.13 mg/kg; with Canis familiaris [6] it was 0.4 mg/kg. Besides, the results for the Max with Canis familiaris [14], with Felis catus [10] and in the test with Rattus norvegicus [11] were 2000 mmHg/s, 3000 mmHg/s and 3400 mmHg/s, respectively.

Regarding `CC1(C)C(=O)Nc2cc3[nH]c(-c4ccccn4)nc3cc21`, the ED1.5 was 0.96 mg/kg with Rattus norvegicus [1], 0.23 mg/kg in the test with Felis catus [3] and 1.11 mg/kg in the test on Canis familiaris [6]. Besides, the values for the Max in the test on Canis familiaris [2], in the test on Rattus norvegicus [4] and in the test on Felis catus [13] were 1.7, 2400 mmHg/s and 2700 mmHg/s, respectively.

In the case of `Cc1ccc(-c2nc3cc4c(cc3[nH]2)C(C)(C)C(=O)N4)cn1`, the ED1.5 in the test with Rattus norvegicus [1] is more than 3 mg/kg.

Take `CCC1C(=O)Nc2cc3[nH]c(-c4cccnc4)nc3cc21` (configuration not stated): the ED1.5 in the test with Rattus norvegicus [1] came out at 0.39 mg/kg; in the test on Felis catus [3], 0.15 mg/kg. In addition, the Max with Felis catus [5] is 2300 mmHg/s; in the test on Rattus norvegicus [11] it was 4000 mmHg/s.

In the case of `CC1C(=O)Nc2cc3[nH]c(-c4cccnc4)nc3cc21` (configuration not stated), the values for the ED1.5 with Rattus norvegicus [1], with Felis catus [3] and with Canis familiaris [6] were 0.06 mg/kg, 0.03 mg/kg and 0.08 mg/kg, respectively. For the same compound, the Max with Canis familiaris [14] is 2400 mmHg/s; in the test with Felis catus [9], 2300 mmHg/s; with Rattus norvegicus [4], 4600 mmHg/s.

Take `CCC1(CC)C(=O)Nc2cc3[nH]c(-c4ccncc4)nc3cc21`: the ED1.5 with Rattus norvegicus [1] is more than 3 mg/kg. This compound also had a Max in the test on Rattus norvegicus [11] of 1900 mmHg/s.

With `Cc1cc(-c2nc3cc4c(cc3[nH]2)C(C)(C)C(=O)N4)ccn1`, the figures for the ED1.5 in the test with Rattus norvegicus [1], with Felis catus [3] and with Canis familiaris [6] were 0.29 mg/kg, 0.03 mg/kg and 0.51 mg/kg, respectively. Moreover, the Max worked out at 2500 mmHg/s in the test on Rattus norvegicus [7], 1800 mmHg/s with Canis familiaris [14] and 2700 mmHg/s in the test with Felis catus [12].

`CCCCc1ccc(-c2nc3cc4c(cc3[nH]2)C(C)(C)C(=O)N4)nc1` displayed an ED1.5 in the test with Rattus norvegicus [1] of more than 3 mg/kg.

In the case of `CCC1C(=O)Nc2cc3[nH]c(-c4ccncc4)nc3cc21` (configuration not stated), the results for the ED1.5 in the test with Rattus norvegicus [1], with Felis catus [3] and with Canis familiaris [6] were 0.06 mg/kg, 0.04 mg/kg and 0.09 mg/kg, respectively. Also, the Max in the test with Canis familiaris [14] came out at 2300 mmHg/s; with Felis catus [9], 2500 mmHg/s; in the test with Rattus norvegicus [4] it was 4500 mmHg/s.

For the compound `CC1(C)C(=O)Nc2cc3[nH]c(-c4ccnc(O)c4)nc3cc21`, the ED1.5 in the test on Rattus norvegicus [1] is 0.87 mg/kg; in the test with Felis catus [3] it was 0.21 mg/kg. Further, the Max with Felis catus [5] turned out to be 2400 mmHg/s; with Rattus norvegicus [11], 3400 mmHg/s.

Consider `CC1(C)C(=O)Nc2cc3[nH]c(-c4ccncc4)nc3cc21` [ADIBENDAN], for which the Max is 3700 mmHg/s in the test with Rattus norvegicus [15], 2000 mmHg/s in the test on Canis familiaris [14] and 2000 mmHg/s with Felis catus [9]. Besides, the values for the ED1.5 in the test on Rattus norvegicus [1], in the test with Felis catus [3] and in the test with Canis familiaris [6] were 0.01 mg/kg, 0.01 mg/kg and 0.2 mg/kg, respectively.
